The source of these data is PubChem BioAssay AID1381 (University of Pittsburgh Molecular Library Screening Center, 2008).

Molecules are shown by their SMILES. About 1,000 (0.45%) of roughly 220,000 compounds were called active.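 Rule for the calls: active = plate z-score of nuclear minus cytoplasmic receptor signal below a set negative limit, without overly bright fluorescence or cell loss (cut at about -3.5 in these data, passing the limit was not always enough); inactive = the rest, inconclusive results apart.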 The full list was thinned out, with actives kept by preference.

This assay in a line: inhibitors of GR-EGFP nuclear translocation, primary screen, dynein cargo transport inhibitor project, imaging, high-content, 3617.4 mouse cells (AID 1381). The conditions noted are these: stimulated with dexamethasone, 1 µM. The method in brief:
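medium = tetracycline-free induction medium containing charcoal-stripped FBS | also added = 1.0 µM final dexamethasone stimulus | schedule = 48 h induction, 1 h compound, 30 min dex at 37 °C | technique = fixed, Hoechst-stained cells imaged at 10x for EGFP | measure = GR-EGFP nuclear translocation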

Where [1] appears, read: measured here: cell count per field, at 20 µM.
Setting [2] is: measured here: cytoplasmic GR-EGFP intensity, at 20 µM, stronger effect = higher value.
Setting [3] is: measured here: nuclear GR-EGFP intensity, at 20 µM, stronger effect = lower value.
Setting [4] is: measured here: cell count per field, at 50 µM.
[5] abbreviates: measured here: cytoplasmic GR-EGFP intensity, at 50 µM, stronger effect = higher value.
[6] abbreviates: measured here: nuclear GR-EGFP intensity, at 50 µM, stronger effect = lower value.

With `CCOc1ccc(C(C)=O)cc1CSc1nnc(-c2ccncc2)n1CCOC`, the z-score is 0.185 (inactive) (at 20 µM, stronger effect = lower value); 0.406 under setting [1]; -0.242 under setting [2]; 0.523 under setting [3].

Regarding `COc1ccc(CS(=O)/C(Cl)=C(/Cl)C(=O)Nc2ccc(OC)nc2)cc1` (stereo not given), the z-score runs as follows: (at 20 µM, stronger effect = lower value) -5.17 (active); under setting [1], 0.13; under setting [2], 3.61; under setting [3], -2.19.

For the compound `CC(C)Sc1nnc([C@H](Cc2ccccc2)NC(=O)OC(C)(C)C)o1`, the z-score reads like this: (at 20 µM, stronger effect = lower value) -1.61 (inactive); under setting [1], 1.71; under setting [2], 0.279; under setting [3], -0.731.

Take `COc1ccc(C)cc1NC(=S)Nc1ccccc1SC`: the z-score was -0.497 (inactive) (at 20 µM, stronger effect = lower value); 0.252 under setting [1]; -0.293 under setting [2]; -0.178 under setting [3].

Consider `COc1ccc(CCNC(=O)C(Sc2ccccn2)c2ccccc2)cc1OC` (stereo not given), for which the z-score by setting is: (at 20 µM, stronger effect = lower value) 1.23 (inactive); under setting [1], -0.867; under setting [2], -0.00233; under setting [3], 0.852.

For the compound `O=Cc1ccc(Oc2cccc(C(F)(F)F)c2)nc1`, the z-score reads like this: (at 20 µM, stronger effect = lower value) 1.74 (inactive); under setting [1], -2.12; under setting [2], 0.359; under setting [3], 1.33.

For `Clc1cccc(-c2nc3nc4ccccc4nc3n2Cc2ccco2)c1`, the z-score runs as follows: (at 20 µM, stronger effect = lower value) -4.09 (active); under setting [1], 0.0368; under setting [2], 2.09; under setting [3], -1.78.

In the case of `CCCN(c1ccc(C)cc1)c1nc(=O)c2cccnc2s1`, the z-score was 0.0477 (inactive) (at 20 µM, stronger effect = lower value); 0.0213 under setting [1]; -0.295 under setting [2]; 0.0592 under setting [3].

Take `Cn1c2ccccc2c(=O)c2c(=O)n(Cc3ccco3)c(COc3ccccc3)nc21`: the z-score (at 20 µM, stronger effect = lower value) is 0.301 (inactive); the z-score under setting [1] stood at -0.271; the z-score under setting [2] was -0.198; the z-score under setting [3] was 0.291.

On to `O=C(NNS(=O)(=O)Cc1ccccc1)c1ccc([N+](=O)[O-])cc1`, for which the z-score (at 20 µM, stronger effect = lower value) was -0.775 (inactive); the z-score under setting [1] was 0.134; the z-score under setting [2] was -0.751; the z-score under setting [3] is -0.634.

Take `O=[N+]([O-])c1cc(S(=O)(=O)CCCN2CCOCC2)ccc1F`: the z-score is, setting by setting: (at 20 µM, stronger effect = lower value) -4.25 (active); under setting [1], 0.317; under setting [2], 1.15; under setting [3], -2.3.

For `CN(CCc1ccccn1)C(=O)CCC1CCCN(Cc2ccccc2OC(F)F)C1` (stereo not given), the z-score (at 20 µM, stronger effect = lower value) was -0.0542 (inactive); the z-score under setting [1] worked out at 0.0326; the z-score under setting [2] is -0.306; the z-score under setting [3] is 0.247.

On to `COc1cc2c(cc1OC)C(C(C)C)=NC(C)(C)C2`, for which the z-score is 1.53 (inactive) (at 50 µM, stronger effect = lower value); -0.94 under setting [4]; -0.084 under setting [5]; 1.55 under setting [6].

On to `COc1ccc2c(c1)cc1n2CCN=C1NN`, for which the z-score (at 20 µM, stronger effect = lower value) was 1.67 (inactive); the z-score under setting [1] was determined as -0.465; the z-score under setting [2] is -0.0728; the z-score under setting [3] was 0.848.

On to `O=c1oc(/C=C/c2ccccc2)nc2ccccc12`, for which the z-score reads like this: (at 20 µM, stronger effect = lower value) 1.7 (inactive); under setting [1], -1.1; under setting [2], -0.0815; under setting [3], 0.729.

As to `CCCSC(=S)NC1CCS(=O)(=O)C1` (stereo not given), the z-score (at 20 µM, stronger effect = lower value) was -1.85 (inactive); the z-score under setting [1] was 0.977; the z-score under setting [2] was found to be -0.0684; the z-score under setting [3] is -0.34.

As for `COc1cccc(-c2ccc(SCC(=O)N3CCN(c4ccccc4)CC3)nn2)c1`, the z-score by setting is: (at 20 µM, stronger effect = lower value) 1.32 (inactive); under setting [1], -1.03; under setting [2], -0.273; under setting [3], 1.04.

In the case of `COc1ccc(NC(=O)/C(Cl)=C(/Cl)S(=O)Cc2ccc(C)cc2)cn1` (stereo not given), the z-score is, setting by setting: (at 20 µM, stronger effect = lower value) -5.02 (inactive); under setting [1], -1.31; under setting [2], 4.96; under setting [3], -1.87.

As for `COc1ccc(Cl)cc1-n1c(C)cc(C(=O)OCC(=O)N2CC(=O)Nc3ccccc32)c1C`, the z-score was -0.945 (inactive) (at 20 µM, stronger effect = lower value); 0.925 under setting [1]; -0.291 under setting [2]; -0.693 under setting [3].

For `Cc1cc(NC(=O)Nc2ccc(Cl)cc2)n(-c2ccccc2)n1`, the z-score by setting is: (at 20 µM, stronger effect = lower value) -0.438 (inactive); under setting [1], -0.392; under setting [2], -0.229; under setting [3], 0.639.

For the compound `COC(=O)c1ccc(Sc2ccc(F)cc2)c(N)c1`, the z-score (at 20 µM, stronger effect = lower value) was 0.257 (inactive); the z-score under setting [1] amounted to 0.499; the z-score under setting [2] is -0.377; the z-score under setting [3] was 0.132.

Regarding `CCN(CC)c1ccc2cc(C(=O)O)c(=O)oc2c1`, the z-score runs as follows: (at 20 µM, stronger effect = lower value) 0.513 (inactive); under setting [1], -0.14; under setting [2], -0.259; under setting [3], 0.0952.

Regarding `Cc1ccccc1C(=O)Nc1ccc(N2CCCCCC2)cc1`, the z-score runs as follows: (at 20 µM, stronger effect = lower value) -0.0609 (inactive); under setting [1], -0.96; under setting [2], 0.105; under setting [3], 0.497.

Consider `O=C(O)c1ccccc1OCc1ccccc1Cl`, for which the z-score is, setting by setting: (at 20 µM, stronger effect = lower value) 1.56 (inactive); under setting [1], -0.166; under setting [2], -0.834; under setting [3], 1.06.

For the compound `CC1=C/C(=N\OS(=O)(=O)c2ccccc2)C=CC1=O`, the z-score (at 50 µM, stronger effect = lower value) was -4.5 (active); the z-score under setting [4] was -1.11; the z-score under setting [5] amounted to 1.28; the z-score under setting [6] is -2.71.

With `CCN(CC)c1ccc2c(Nc3ccccc3)c(C=O)c(=O)oc2c1`, the z-score was 1.78 (inactive) (at 20 µM, stronger effect = lower value); -1.59 under setting [1]; 1.04 under setting [2]; 1.54 under setting [3].

As for `O=C1C=CC(=O)N1c1ccc(N2CCCCC2)cc1`, the z-score (at 20 µM, stronger effect = lower value) is -4.11 (active); the z-score under setting [1] stood at -2.21; the z-score under setting [2] came to 2.18; the z-score under setting [3] was -1.81.

Regarding `O=C(Nc1ccccc1Cl)c1ccc2nsnc2c1`, the z-score runs as follows: (at 20 µM, stronger effect = lower value) -0.891 (inactive); under setting [1], 0.488; under setting [2], -0.235; under setting [3], -0.5.

As to `O=C(Nc1ccccc1)OCc1cc(-c2ccc(Cl)cc2)on1`, the z-score was 1.93 (inactive) (at 20 µM, stronger effect = lower value); -1.86 under setting [1]; -0.165 under setting [2]; 1.78 under setting [3].

With `O=C(Nc1ccc(F)cc1)c1cccnc1N1CCOCC1`, the z-score was 0.0462 (inactive) (at 50 µM, stronger effect = lower value); 1.37 under setting [4]; -0.00933 under setting [5]; 0.174 under setting [6].

Take `CCC1=C/C(=C\c2ccc3c(c2)OCO3)C(=O)S1`: the z-score (at 20 µM, stronger effect = lower value) is -3.72 (active); the z-score under setting [1] was 0.295; the z-score under setting [2] turned out to be 0.919; the z-score under setting [3] is -1.39.

Consider `OCC(CO)(CO)NCc1ccc(-c2ccccc2)cc1`, for which the z-score was -0.998 (inactive) (at 20 µM, stronger effect = lower value); 0.791 under setting [1]; -0.231 under setting [2]; -0.299 under setting [3].

Take `O=C(CCl)N(Cc1cccc([N+](=O)[O-])c1)c1cccc(Cl)c1`: the z-score (at 20 µM, stronger effect = lower value) is -4.69 (active); the z-score under setting [1] was -1.23; the z-score under setting [2] is 2.38; the z-score under setting [3] is -2.48.

`O=C(NCc1ccc(F)cc1)C(c1ccccc1)N(C(=O)c1csnn1)C1CC1` (stereo not given): the z-score (at 20 µM, stronger effect = lower value) was 2.29 (inactive); the z-score under setting [1] was -1.97; the z-score under setting [2] was -0.277; the z-score under setting [3] was 0.843.

Take `CCOC(=O)c1cnc2[nH]c3ccccc3n2c1=O`: the z-score reads like this: (at 20 µM, stronger effect = lower value) -0.506 (inactive); under setting [1], -0.246; under setting [2], 0.0235; under setting [3], -0.197.
